Active and inactive are the calls of the source.
How the values were obtained:
[1] = biological target: GABA-A receptor; anion channel; test: Displacement of [3H]flunitrazepam from GABA-A Benzodiazepine receptor of rat brain membranes; format: cell membranes, Membrane
How it was run: (§1)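 Well-washed, frozen rat whole brain membranes incubated with 0.5 nM [3H]flunitrazepam; nonspecific binding defined with 10 µM clonazepam. IC50 from log concentration vs percent inhibition curves, Ki via Cheng-Prusoff; triplicate determinations.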

[2] = tested on: Mus musculus; test: Percentage change in seizure threshold by anti-pentylenetetrazole test in mouse at a dose of 30 mg/Kg administered perorally; Inactive; format: functional, organism-based
[3] = species on record: Rattus norvegicus; test: Evaluated for shock induced suppression of drinking by rat vogel test and number of shocks taken were reported; format: functional
How it was run: (§2)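 Rats deprived of water, allowed 4 h drinking, then withdrawn overnight. On test day, free drinking for 30 s, then a mild footshock (0.225 mA, 0.5 s) for every 5 s of accumulated drinking in a 3 min session. Count of shocks taken recorded. Drug given ip to groups of 6-12 rats 30 min before testing; vehicle 1% methyl cellulose in 0.5% saline.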

[4] = tested on: Mus musculus; test: Percent of mice not grasping wire at a dose of 30 mg/Kg administered intraperitoneally in horizontal wire test; Inactive; format: functional, organism-based
[5] = tested on: Mus musculus; test: Percentage change in seizure threshold by pentylenetetrazole infusion method in mouse at a dose of 30 mg/Kg administered perorally; Inactive; format: functional, organism-based
[6] = tested on: GABA-A receptor; anion channel; test: Displacement of [3H]flunitrazepam from GABA-A Benzodiazepine receptor of rat brain membranes (Insoluble); format: cell membranes, Membrane; how it was run: as §1
[7] = tested on: Mus musculus; test: Percentage change in seizure threshold by pentylenetetrazole infusion method in mouse at a dose of 30 mg/Kg administered perorally; format: functional
[8] = tested on: GABA-A receptor; anion channel; test: Displacement of [3H]flunitrazepam from GABA-A Benzodiazepine receptor of rat brain membranes (insoluble); format: cell membranes, Membrane; how it was run: as §1
[9] = tested on: Mus musculus; test: Percent of mice not grasping wire at a dose of 300 mg/Kg administered intraperitoneally in horizontal wire test; format: functional
[10] = tested on: Mus musculus; test: Effective dose required for the percentage change in seizure threshold by anti-pentylenetetrazole test in mouse when administered perorally; format: functional; conditions: po
How it was run: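 Male CD-1 mice (18-24 g), groups of 10, dosed orally 60 min before testing. Lightly restrained mice received PTZ (8 mg/mL) by tail-vein infusion at 0.5 mL/min. Time to tonic hindlimb extension was converted to a PTZ threshold dose (mg/kg). Effect was expressed as % change in seizure threshold versus controls, with a two-tailed Student's t test.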

[11] = tested on: Rattus norvegicus; test: Compound was administered at a dose of 10 mg/Kg intraperitoneally and was evaluated for shock induced suppression of drinking by rat vogel test and number of shocks taken were reported; format: functional; how it was run: as §2
[12] = tested on: Mus musculus; test: Compound was evaluated for horizontal wire test and percent of mice not grasping wire, it was administered intraperitoneally; conditions: ip
[13] = tested on: Mus musculus; test: Compound was evaluated for horizontal wire test and percent of mice not grasping wire, it was administered perorally; conditions: po
[14] = tested on: Rattus norvegicus; test: Compound was administered at a dose of 2.5 mg/Kg intraperitoneally and was evaluated for shock induced suppression of drinking by rat vogel test and number of shocks taken were reported; format: functional
How it was run: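 Rats had water for a 4-h period, then water was withdrawn overnight. On test day, after 30 s of free drinking, a 0.225 mA footshock lasting 0.5 s was given for every 5 s of accumulated drinking in a 3-min session. Drug was given ip to groups of 6-12 rats 30 min before testing. Vehicle controls received 1% methyl cellulose in 0.5% saline. Read-out was the number of shocks taken.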

[15] = tested on: Mus musculus; test: Percentage change in seizure threshold by anti-pentylenetetrazole test in mouse at a dose of 30 mg/Kg administered perorally; format: functional
[16] = tested on: Mus musculus; test: Percentage change in seizure threshold by pentylenetetrazole infusion method in mouse at a dose of 100 mg/Kg administered perorally; format: functional
[17] = tested on: Mus musculus; test: Percent of mice not grasping wire at a dose of 30 mg/Kg administered intraperitoneally in horizontal wire test; format: functional
[18] = tested on: Mus musculus; test: Percentage change in seizure threshold by anti-pentylenetetrazole test in mouse at a dose of 100 mg/Kg administered perorally; Inactive; format: functional, organism-based
[19] = tested on: Rattus norvegicus; test: Compound was administered at a dose of 20 mg/Kg intraperitoneally and was evaluated for shock induced suppression of drinking by rat vogel test and number of shocks taken were reported; Inactive; format: functional, organism-based; how it was run: as §2

Row | SMILES | Ki [1] | No. of shocks [3] | Activity [4] | further results
1 | Cn1ncc2cc3c(cc21)ncc1c(=O)n(-c2ccc(Cl)cc2)[nH]c13 | 0.014 µM | 9 |  | Change [2]: inactive
2 | Cn1cc2c(=O)n(-c3ccc(Cl)cc3)nc-2c2sccc21 |  | 16.8 | inactive | Change [5]: inactive; Ki [6]: Insoluble
3 | Cn1cc2c(ccc3ncc4c(=O)n(-c5ccc(Cl)cc5)[nH]c4c32)n1 | 0.00046 µM | 5.7 | inactive | Change [2]: inactive
4 | Cn1cnc2c3c(ccc21)ncc1c(=O)n(-c2ccc(Cl)cc2)[nH]c13 | 0.0018 µM | 12 | inactive | 
5 | O=c1c2c(-c3ccccc3)nc3ccsc3c2[nH]n1-c1ccc(Cl)cc1 | > 1000 µM | 6.7 |  | Change [7]: 18%
6 | Cn1ncc2ccc3ncc4c(=O)n(-c5ccc(Cl)cc5)[nH]c4c3c21 | 0.012 µM | 13 | inactive | Change [2]: inactive
7 | Clc1ccc(-n2nc3c(cnc4ccsc43)c2Cl)cc1 |  | 13.7 |  | Ki [8]: Insoluble; Change [5]: inactive
8 | O=C1C2C=Nc3ccccc3C2=NN1c1ccc(Cl)cc1 (centres undefined) [CGS-9896] | 0.00035 µM |  |  | Activity [9]: 30%; ED50 [10]: 3.5 mg/kg; No. of shocks [11]: 12.7
9 | O=c1c2cnc3c4ccccc4sc3c2[nH]n1-c1ccc(Cl)cc1 | 0.81 µM | 14.1 | inactive | Change [5]: inactive
10 | COc1c2cnc3ccsc3c2nn1-c1ccc(Cl)cc1 |  | 13.4 |  | Change [5]: inactive; Ki [6]: Insoluble
11 | CN1C(=O)CN=C(c2ccccc2)c2cc(Cl)ccc21 [DIAZEPAM] |  |  |  | ED50 [10]: 1.5 mg/kg; ED50 [12]: 3.1 mg/kg; ED50 [13]: 3.8 mg/kg; No. of shocks [14]: 21.2
12 | Oc1c2cnc3cscc3c2nn1-c1ccc(Cl)cc1 | 0.00032 µM | 17 | inactive | Change [15]: 47%
13 | Cc1[nH]sc2ncc3c(=O)n(-c4ccc(Cl)cc4)nc3c12 | 0.099 µM | 11.9 | inactive | Change [16]: 48%
14 | Cn1c2ccccc2c2ncc3c(=O)n(-c4ccc(Cl)cc4)[nH]c3c21 |  | 10 |  | Ki [8]: Insoluble; Activity [17]: 25%
15 | Cc1nc2ccsc2c2[nH]n(-c3ccc(Cl)cc3)c(=O)c12 | 1 µM | 6.1 |  | Change [16]: 57%
16 | O=c1c2cnc3ccsc3c2[nH]n1-c1ccc(Cl)cc1 | 0.00046 µM | 14 | inactive | Change [18]: inactive
17 | Cc1ccc2c(ncc3c(=O)n(-c4ccc(Cl)cc4)[nH]c32)n1 | 11 µM |  |  | Change [18]: inactive; No. of shocks [19]: inactive
18 | CCc1cc2c(ncc3c(=O)n(-c4ccc(Cl)cc4)[nH]c32)s1 | 0.0018 µM | 14.4 | inactive | Change [5]: inactive
19 | Cn1cc2ccc3ncc4c(=O)n(-c5ccc(Cl)cc5)[nH]c4c3c2n1 | 0.00029 µM | 7 | inactive | 
20 | Cn1c2c(cnc3ccsc32)c(=O)n1-c1ccc(Cl)cc1 | 2.6 µM | 8.6 |  | Change [5]: inactive
21 | Cn1ncc2c3c(ccc21)ncc1c(=O)n(-c2ccc(Cl)cc2)[nH]c13 | 0.0024 µM | 13 | inactive | Change [15]: 37%
